Reference: article PMC5270551 (Biochemistry, 2015)
Where two headings read alike, the source gives them in different places. Where a SMILES comes first, the peptide text is derived from it. Bridges are numbered along the chain shown (N, C = ends).

Legend:
E. coli ATCC 25922 [1] = experiment: Morphology imaging by phase-contrast microscopy and SEM; assay type: cell-based, Escherichia coli; settings: for cells elongated (length 5 μm or greater) / cells exhibiting blebs: 1 × 10^8 CFU/mL, mid-log, 1 h 37 °C
E. coli ATCC 25922 [2] = assay type: cell-based, Escherichia coli; settings: for log-reduction in CFU/mL: 4 μM peptide
[3] = tested on: Acinetobacter baumannii 17978; assay type: cell-based
E. coli cyto-GFP = assay type: cell-based, Escherichia coli
Outline: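 An E. coli strain carrying cytoplasmic GFP, in mid-log or stationary phase, was exposed to test peptide across 0–80 μM. Cell length and mean GFP fluorescence intensity (arbitrary units) were taken from fluorescence images, and untreated and treated means were compared by Student's t-test.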

E. coli CFT073 = experiment: Morphology imaging of Gram-negative bacteria; assay type: cell-based, Escherichia coli; settings: 20 μM HD5ox, 1 × 10^8 CFU/mL, mid-log, 1 h 37 °C; R-HD5ox Figure S19
Outline: (§1)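 Mid-log bacteria at 1 × 10^8 CFU/mL were exposed to test peptide (20 μM; 40 μM for P. aeruginosa) for 1 h at 37 °C in 10 mM sodium phosphate buffer, pH 7.4, with 1% v/v TSB, then imaged by microscopy for morphology.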

[4] = tested on: Klebsiella pneumoniae 13883; experiment: Morphology imaging of Gram-negative bacteria; assay type: cell-based; settings: 20 μM peptide, 1 × 10^8 CFU/mL, mid-log, 1 h 37 °C
Outline: as §1

E. coli K-12 = experiment: Morphology imaging of Gram-negative bacteria; assay type: cell-based, Escherichia coli; settings: 20 μM peptide, 1 × 10^8 CFU/mL, mid-log, 1 h 37 °C
Outline: as §1

[5] = tested on: Pseudomonas aeruginosa PAO1; assay type: cell-based
[6] = cited from earlier work

## CC[C@H](C)[C@@H]1NC(=O)[C@H](CCC(=O)O)NC(=O)[C@@H]2CSSC[C@@H]3NC(=O)[C@H](Cc4ccc(O)cc4)NC(=O)[C@@H](NC(=O)[C@@H](NC(=O)[C@H](C)N)[C@@H](C)O)CSSC[C@@H](C(=O)N[C@@H](CCCNC(=N)N)C(=O)O)NC(=O)[C@H](CSSC[C@H](NC(=O)[C@H](CCCNC(=N)N)NC(=O)CNC(=O)[C@H]([C@@H](C)O)NC(=O)[C@H](CCCNC(=N)N)NC3=O)C(=O)N[C@@H](C)C(=O)N[C@@H]([C@@H](C)O)C(=O)N[C@@H](CCCNC(=N)N)C(=O)N[C@@H](CCC(=O)O)C(=O)N[C@@H](CO)C(=O)N[C@@H](CC(C)C)C(=O)N[C@@H](CO)C(=O)NCC(=O)N[C@@H](C(C)C)C(=O)N2)NC(=O)[C@H](CC(C)C)NC(=O)[C@H](CCCNC(=N)N)NC(=O)[C@H](Cc2ccc(O)cc2)NC(=O)[C@H](CC(C)C)NC(=O)[C@H](CCCNC(=N)N)NC(=O)CNC(=O)[C@H](CO)NC1=O [HD5ox] (H-ATCYCRTGRCATRESLSGVCEISGRLYRLCCR-OH; disulfide 3-31, 5-20, 10-30 (inferred); N-terminus and C-terminus assumed)
E. coli ATCC 25922 [1]; 20 μM peptide, n = 212 cells
  cells elongated (length 5 μm or greater): 2%
  cells exhibiting blebs: ~ 17%
E. coli ATCC 25922 [1]; 40 μM peptide co-treated with 200 mM NaCl
  bacterial morphology with NaCl: smooth morphology similar to that of the untreated control
E. coli ATCC 25922 [1]; 2 and 4 μM peptide, mid-log phase, 1 × 10^6 CFU/mL, standard AMA conditions
  bacterial morphology (phase-contrast): formation of large bulges
E. coli ATCC 25922 [1]; ≥40 μM peptide, n = 203 cells
  cells elongated (length 5 μm or greater): ≥ 4%
  cells exhibiting blebs: ~ 30%
E. coli ATCC 25922 [2]; mid-log phase E. coli
  log-reduction in CFU/mL: ~ 4 fold log-reduction in CFU/mL
E. coli ATCC 25922 [2]; stationary phase E. coli
  log-reduction in CFU/mL: ~ 2 fold log-reduction in CFU/mL
E. coli ATCC 25922 [2]; 40 μM peptide, modified AMA conditions, 1 × 10^8 CFU/mL
  log reduction in CFU/mL: ≈ 2 fold log reduction in CFU/mL
E. coli ATCC 25922 [2]; 2:1 Zn(II):HD5ox molar ratio
  antibacterial activity in presence of Zn(II): loss of antibacterial activity
E. coli ATCC 25922 [2]; Ca(II), Mg(II) and Zn(II) added
  HD5ox activity in presence of divalent cations: blocked HD5ox activity
E. coli ATCC 25922 [2]; E. coli ATCC 25922, 1 × 10^6 CFU/mL, n = 3 (Figure 9C)
  lethal dose for 99.99% killing, LD99.99: 8 µM
[3]; 20 μM peptide, 1 × 10^8 CFU/mL, mid-log, 1 h 37 °C
  bacterial morphology: bleb formation, elongation, and clumping
[3]; 17978, 1 h
  HD5ox concentration at which blebs were displayed: 10 µM
E. coli cyto-GFP; mid-log phase, increasing HD5ox (0–80 μM), from 2.8 ± 0.8 μm without peptide
  mean cell length after treatment: 3.4 ± 1.0 μm
E. coli cyto-GFP; mid-log phase, increasing HD5ox (0–80 μM), from 155 ± 48 units without peptide
  mean GFP fluorescence intensity after treatment: 93 ± 47 units
E. coli cyto-GFP; stationary phase, from 3.0 ± 0.8 μm without peptide
  mean cell length after treatment: 2.9 ± 0.7 μm
E. coli cyto-GFP; stationary phase, from 112 ± 38 units without peptide
  mean GFP fluorescence intensity after treatment: 139 ± 53 units
E. coli CFT073
  bacterial morphology: bleb formation, elongation, and clumping
[4]
  bacterial morphology: bleb formation, elongation, and clumping
E. coli K-12
  bacterial morphology: bleb formation, elongation, and clumping
[5]; 40 μM peptide, 1 × 10^8 CFU/mL, mid-log, 1 h 37 °C
  bacterial morphology: bleb formation, elongation, and clumping
[5]; PAO1, 1 h
  HD5ox concentration at which blebs were observed (only at this concentration): 40 µM
[6]
  oligomeric form at neutral pH: tetramers

B1: HD5-TE: Linear form of human α-defensin 5 (iodoacetamide-capped) (peptide, UniProt Q01523 20-94, looked up)
Defensin alpha 5: ESLQERADEATTQKQSGEDNQDLAISFAGNGLSALRTSGSQARATCYCRTGRCATRESLSGVCEISGRLYRLCCR
modifications: Defensin-5 cysteines carbamidomethylated
E. coli ATCC 25922 [2]; 16 μM peptide
  log reduction of CFU/mL: 2 fold log reduction of CFU/mL

B2: R-HD5[R9K]: rhodamine-HD5 conjugate, fluorophore positioned at R9K mutation site (conjugate, UniProt Q01523 20-94, looked up, variant R9K)
Defensin alpha 5: ESLQERADEATTQKQSGEDNQDLAISFAGNGLSALRTSGSQARATCYCRTGKCATRESLSGVCEISGRLYRLCCR
modifications: Defensin-5 rhodamine label at K9
E. coli ATCC 25922 [2]; AMA assay
  antimicrobial activity against E. coli (in words): active against E. coli
